Data set [1] is filed under the species Rattus norvegicus. Kind of data set: Antispasmodic activity was calculated as molar concentration of antagonist that inhibited 50% of a standard contraction response from isolated rat ileum preparation. Format: functional. The following applies: read-out: ID50 (the source's name).
The species named for data set [2] is Rattus norvegicus. Kind of data set: Relative potency with respect to (+/-)-3-Hydroxy-2-methyl-2-phenyl-propionic acid 2-diethylamino-ethyl ester in isolated rat ileum preparation. The data set is classed as functional.
The species entered for data set [3] is Rattus norvegicus. Put plainly: Antispasmodic activity calculated as ability of compound to block ACh-induced contractions of the ileum and expressed as pA2. The data set is classed as functional, organism-based. The following applies: for Kb: Rattus norvegicus, Ileum, read-out: pA2 (converted). A digest of the protocol:
(§1)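 Ileum from overnight-fasted rats killed by cervical dislocation, suspended in aerated Tyrode solution and recorded via force-displacement transducer. Contractions measured across increasing ACh concentrations, then ACh responses with antagonist present. pA2 derived by the Ariens–van Rossum method as the mean from linear regression of two or more experiments at four or more dose levels. ID50 is the molar antagonist concentration inhibiting 50% of a standard contraction.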

Another data set relates to ileum (Cavia porcellus). Put plainly: Antispasmodic activity was calculated as molar concentration of antagonist that inhibited 50% of a standard contraction response from isolated guinea pig ileum preparation. The following applies: read-out: ID50 (the source's name).
The species named for data set [4] is Cavia porcellus. Kind of data set: Antispasmodic activity was determined from isolated guinea pig ileum preparation.
Data set [5] is filed under the species Rattus norvegicus. Put plainly: Antispasmodic activity was calculated according to Ariens and van Rossum from isolated rat ileum preparations. The data set is classed as functional. The conditions noted are these: read-out: pA2 (converted). A digest of the protocol:
as §1

The species named for data set [6] is Rattus norvegicus. Put plainly: Antispasmodic activity was measured as percent reduction in rat ileum contraction against 300 ug/mL barium chloride 3 ug/mL (6.4X 10E-6 uM). The data set is classed as functional. A digest of the protocol:
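Rat ileum strips in a tissue bath were contracted with a standard BaCl2 dose (300 μg/mL), chosen from a preliminary dose-response, then washed back to baseline. Test compound was added and equilibrated for 10 min. Without washout, the same BaCl2 dose was given again. Percent inhibition was taken from the contraction before versus after compound.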

The species named for data set [7] is Rattus norvegicus. Kind of data set: Antispasmodic activity was measured as percent reduction in rat ileum contraction against 300 ug/mL barium chloride 0.5 ug/mL (1.5 X 10E-6 uM). The data set is classed as functional. A digest of the protocol: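 Ileum strips from overnight-fasted rats killed by cervical dislocation, held in a tissue bath with force-displacement transducer recording. BaCl2 at 300 µg/mL, a standard dose set by a preliminary dose-response study, induced contraction; tissue washed back to baseline. Test agent equilibrated 10 min, then the same BaCl2 dose was added without washout. Percent inhibition was taken from contraction before versus after agent.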

For data set [8], the species on record is Cavia porcellus. Kind of data set: Ability to inhibit 50% standard contraction response of the guinea pig ileal tissue was measured with increasing concentrations of Acetylcholine (ACh) in the tissue bath.
Data set [9] is filed under the species Cavia porcellus. Kind of data set: Ability to inhibit 50% standard contraction response of the guinea pig ileal tissue was measured with increasing concentrations of Acetylcholine (ACh) in the tissue bath. Format: functional.
Data set [10] is filed under the species Rattus norvegicus. Put plainly: (§2) Antispasmodic activity was measured as uM). Format: functional.
Data set [11] is filed under the species Rattus norvegicus. The data set is described as §2. The data set is classed as functional. The source holds these as a separate data set.
For data set [12], the species on record is Rattus norvegicus. The data set is described as §2. Format: functional. This is another data set of the same source.

For the molecule `CCN(CC)CCOC(=O)C(C)(CBr)c1ccccc1.Cl` (stereo unspecified), the IC50 in the data set filed under Rattus norvegicus [1] (Rattus norvegicus, Ileum) was 127 nM. This molecule also yielded a Relative potency in the data set listed under Rattus norvegicus [2] of 2.47. Further, in the data set filed under Rattus norvegicus [3], the Kb was 126 nM.
For `CCN(CC)CCOC(=O)C(C)(COC(C)=O)c1ccccc1.Cl` (stereo unspecified), in the data set filed under Rattus norvegicus [2], the Relative potency came out at 0.8. Further, the IC50 in the data set on ileum (Cavia porcellus) is 394 nM.
Take `CCN(CC)CCOC(=O)C(C)(CO)c1ccccc1.Cl` (single isomer, unassigned; (+)): the “Log K” value in the data set listed under Cavia porcellus [4] is 6.13. In addition, in the data set listed under Rattus norvegicus [1], the IC50 was 1140 nM. In the data set listed under Rattus norvegicus [2], this molecule yielded a Relative potency of 0.27. For the same molecule, the pA2 in the data set listed under Rattus norvegicus [3] was 5.94.
Take `CCN(CC)CCOC(=O)C(C)(COS(=O)(=O)c1ccc(C)cc1)c1ccccc1.Cl` (stereo in doubt; 2b): in the data set listed under Rattus norvegicus [1], the IC50 is 172 nM. The molecule also displayed a Relative potency in the data set filed under Rattus norvegicus [2] of 1.83. Also, in the data set filed under Rattus norvegicus [3], the pA2 is 6.77.
`CCN(CC)CCOC(=O)C(C)(CO)c1ccccc1.Cl` (single isomer, unassigned; (-)): the “Log K” value in the data set listed under Cavia porcellus [4] stood at 7.996. Also, in the data set filed under Rattus norvegicus [1], the IC50 is 16.3 nM. Moreover, the Relative potency in the data set filed under Rattus norvegicus [2] is reported as 19.26. Besides, in the data set filed under Rattus norvegicus [5], the Kb is 16.2 nM.
`CCN(CC)CCOC(=O)C(C)(COS(=O)(=O)c1ccc(C)cc1)c1ccccc1.Cl` (racemic): in the data set listed under Rattus norvegicus [1], the IC50 was 38.9 nM. The molecule further showed an Inhibition in the data set listed under Rattus norvegicus [6] of 33%. Moreover, the Relative potency in the data set filed under Rattus norvegicus [2] is reported as 8.07. Besides, the pA2 in the data set listed under Rattus norvegicus [3] was 7.41.
Molecule `CN1[C@@H]2CC[C@H]1C[C@@H](OC(=O)C(CO)c1ccccc1)C2` (stereo partly specified) [ATROPINE] returned an Inhibition in the data set listed under Rattus norvegicus [7] of 5.9%.
For the molecule `CCN(CC)CCOC(=O)C(C)(CCl)c1ccccc1.Cl` (stereo unspecified), the IC50 in the data set listed under Rattus norvegicus [1] (Rattus norvegicus, Ileum) is 554 nM. In the data set listed under Rattus norvegicus [2], the Relative potency came to 0.57. Besides, the Kb in the data set filed under Rattus norvegicus [3] was 550 nM. The same molecule gave an ID50 in the data set filed under Cavia porcellus [8] of 1170 nM.
`CCN(CC)CCOC(=O)C(C)(CI)c1ccccc1.Cl` (stereo unspecified): in the data set listed under Rattus norvegicus [1] (Rattus norvegicus, Ileum), the IC50 is 38.7 nM. The molecule further had a Relative potency in the data set filed under Rattus norvegicus [2] of 8.11. The Kb in the data set listed under Rattus norvegicus [3] was 38.9 nM.
`CCN(CC)CCOC(=O)C(C)(CF)c1ccccc1.Cl` (stereo unspecified): the ID50 in the data set listed under Cavia porcellus [9] was found to be 411 nM. The IC50 in the data set listed under Rattus norvegicus [1] (Rattus norvegicus, Ileum) was 301 nM. Besides, the Inhibition in the data set listed under Rattus norvegicus [10] was determined as 24%; in the data set filed under Rattus norvegicus [11], 35.7%; in the data set filed under Rattus norvegicus [12] it was 15.7%. For the same molecule, the Relative potency in the data set filed under Rattus norvegicus [2] was 1.04. In addition, in the data set listed under Rattus norvegicus [3], the Kb is 302 nM.
Consider `CCN(CC)CCOC(=O)C(C)(COS(=O)(=O)c1ccc(C)cc1)c1ccccc1.Cl` (stereo in doubt; 2a), for which, in the data set listed under Rattus norvegicus [1], the IC50 was 31 nM. In the data set listed under Rattus norvegicus [2], this molecule yielded a Relative potency of 10.13. In the data set listed under Rattus norvegicus [3], the pA2 is 7.51.
As to `CCN(CC)CCOC(=O)C(C)(CO)c1ccccc1.Cl` (racemic), the ID50 in the data set filed under Cavia porcellus [9] turned out to be 483 nM. The IC50 in the data set listed under Rattus norvegicus [1] is 314 nM. Besides, the pA2 in the data set listed under Rattus norvegicus [3] was 6.5.

The pA2 is the negative logarithm of the molar antagonist concentration that doubles the agonist concentration needed for the same response. For orientation: Inhibition means the drop in the measured response relative to a control, in per cent. The low end stands for a weak effect, the high end for a strong effect.

Source of the values: ChEMBL document CHEMBL1123681, “Molecular modification of anticholinergics as probes for muscarinic receptors. 2. Amino esters of alpha-methyltropic acid” (J Med Chem, 1987).
